Measured values reported in ChEMBL document CHEMBL1128552, “8-Amino-3-benzyl-1,2,4-triazolo[4,3-a]pyrazines. Synthesis and anticonvulsant activity” (J Med Chem, 1995).

Legend:
Rattus norvegicus [1] = test: The compound was tested for anticonvulsant activity against Maximal Electroshock-Induced Seizures(MES) in intraperitoneal administration.; type: functional; conditions: ip
Summary of the method: (§1)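 Male Wistar rats (Charles River), maximal electroshock seizure test. Compounds given as solutions or fine dispersions in water or 0.5% methylcellulose; poorly soluble samples micronized. Initial screen at 25 mg/kg ip. ED50 is the dose protecting 50% against hind-limb extensor component, calculated by Miller–Tainter method. Either four doses with at least 12 animals each (with standard error), or three doses with six animals each.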

Rattus norvegicus [2] = test: The compound was tested for anticonvulsant activity against Maximal Electroshock-Induced Seizures(MES) in Wistar male rat, after peroral administration.; type: functional; conditions: po; summary of the method: as §1
[3] = Lipophilicity was measured; type: physicochemical; conditions: octanol/water
[4] = Dissociation constant was measured; type: physicochemical

SMILES | ED50 (Rattus norvegicus [1]) [mg/kg] | ED50 (Rattus norvegicus [2]) [mg/kg] | logP [3] | pKa [4]
Nc1nccn2c(Cc3ccccc3F)nnc12 | 9 | 8 | – | –
CNc1nccn2c(Cc3cccc(F)c3)nnc12 | 4 | 20 | – | –
CNc1nccn2c(Cc3ccccc3F)nnc12 | 5 | 2.6 | 1.56 | 4.02
Nc1nccn2c(Cc3ccc(F)cc3)nnc12 | > 25 | – | – | –
CNc1nccn2c(Cc3ccc(F)cc3)nnc12 | 25 | – | – | –
CNc1nccn2c(Cc3c(F)cccc3F)nnc12 | 2 | 3 | – | –
Nc1nccn2c(Cc3c(F)cccc3F)nnc12 | 4 | 7 | – | –
Nc1nccn2c(Cc3cc(F)ccc3F)nnc12 | 7 | 20 | – | –
CNc1nccn2c(Cc3cc(F)ccc3F)nnc12 | 4 | 10 | – | –
Nc1nccn2c(Cc3cccc(F)c3)nnc12 | > 25 | – | – | –
CNc1nccn2c(Cc3ccccc3)nnc12 | 6 | 16 | – | –
Nc1ncnc2c1ncn2Cc1ccccc1F | 4.5 | 12 | – | –
CNc1ncnc2c1ncn2Cc1ccccc1F [BW-A78U] | 1.7 | 2.5 | 1.86 | 3.88
O=C1NC(=O)C(c2ccccc2)(c2ccccc2)N1 [PHENYTOIN] | 10 | 20 | – | –
